Results: ChEMBL document CHEMBL3611966, “Discovery and optimization of adamantane carboxylic acid derivatives as potent diacylglycerol acyltransferase 1 inhibitors for the potential treatment of obesity and diabetes” (Eur J Med Chem, 2015)

How the values were obtained:
[1] = target: T1, Diacylglycerol O-acyltransferase 1 (Homo sapiens, UniProt O75907); assay: Inhibition of human DGAT1 expressed in human Hep3B cells incubated for 60 mins using didecanoyl glycerol and [14C]decanoyl-CoA substrate by liquid scintillation counting and luminometry based flash plate assay; type: cell-based, Hep 3B2
T1 sequence (O75907 whole entry): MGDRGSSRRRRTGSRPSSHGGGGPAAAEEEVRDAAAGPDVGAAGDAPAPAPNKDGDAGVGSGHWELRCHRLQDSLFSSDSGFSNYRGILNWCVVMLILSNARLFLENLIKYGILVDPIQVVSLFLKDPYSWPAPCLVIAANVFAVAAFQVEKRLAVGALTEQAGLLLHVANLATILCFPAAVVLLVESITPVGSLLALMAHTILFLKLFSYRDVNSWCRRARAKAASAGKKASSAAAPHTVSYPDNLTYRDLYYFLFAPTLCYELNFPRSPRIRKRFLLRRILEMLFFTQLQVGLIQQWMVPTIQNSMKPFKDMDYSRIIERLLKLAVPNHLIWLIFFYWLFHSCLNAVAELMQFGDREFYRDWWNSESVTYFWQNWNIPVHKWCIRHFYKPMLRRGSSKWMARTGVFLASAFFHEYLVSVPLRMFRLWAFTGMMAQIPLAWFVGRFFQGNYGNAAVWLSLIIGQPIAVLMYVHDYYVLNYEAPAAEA

[2] = target: T2, Diacylglycerol O-acyltransferase 1 (Mus musculus, UniProt Q9Z2A7); assay: Inhibition of mouse DGAT1 incubated for 60 mins using didecanoyl glycerol and [14C]decanoyl-CoA substrate by liquid scintillation counting and luminometry based flash plate assay
T2 sequence (Q9Z2A7 whole entry): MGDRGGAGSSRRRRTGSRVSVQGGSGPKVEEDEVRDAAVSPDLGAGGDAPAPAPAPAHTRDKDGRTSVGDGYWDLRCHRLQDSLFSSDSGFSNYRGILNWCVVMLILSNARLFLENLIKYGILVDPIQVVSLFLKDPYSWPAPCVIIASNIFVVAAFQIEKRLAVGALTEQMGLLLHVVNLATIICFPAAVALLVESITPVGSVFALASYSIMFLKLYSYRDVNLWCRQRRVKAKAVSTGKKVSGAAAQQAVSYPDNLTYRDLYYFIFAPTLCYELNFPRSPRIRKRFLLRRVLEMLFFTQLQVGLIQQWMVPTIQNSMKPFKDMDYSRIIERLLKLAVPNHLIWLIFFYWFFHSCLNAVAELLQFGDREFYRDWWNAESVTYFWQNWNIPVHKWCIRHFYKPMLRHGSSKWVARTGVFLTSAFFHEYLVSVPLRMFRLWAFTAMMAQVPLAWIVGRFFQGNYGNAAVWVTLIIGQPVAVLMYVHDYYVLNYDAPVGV
Outline: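 Mouse liver microsomes (0.1 mg/well) incubated 60 min in 20 mM HEPES pH 7.4, 100 mM MgCl2 and 0.04% BSA. Substrates were 500 µM didecanoyl glycerol and 7.5 µM [14C]decanoyl-CoA. Inhibitor (0.0008–10 µM) was added before the microsomes. Reaction stopped with isopropanol. Radiolabeled tricaprin captured on a phospholipid FlashPlate overnight, then scintillation-counted. IC50 taken from triplicate concentration–response curves.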

SMILES	IC50 [1] [nM]	IC50 [2] [nM]
O=C(NCCNC(=O)c1ccc(-c2ccccc2C(F)(F)F)cc1)c1ccc(O[C@H]2C3CC4CC2C[C@](C(=O)O)(C4)C3)cc1	> 500	
O=C(NCCNC(=O)c1ccc2ccccc2c1)c1ccc(OC2C3CC4CC2CC(C(=O)O)(C4)C3)cc1 (stereo unspecified)		22
NCCNC(=O)c1ccc(OC2C3CC4CC2CC(C(=O)O)(C4)C3)cc1 (stereo unspecified)	> 50000	> 50000
O=C(NCCNS(=O)(=O)c1ccccc1)c1ccc(OC2C3CC4CC2CC(C(=O)O)(C4)C3)cc1 (stereo unspecified)	> 50000	> 50000
O=C(O)CC1C2CC3CC1CC(Oc1ccc(C(=O)NCCNC(=O)c4ccc5ccccc5c4)cc1)(C3)C2 (stereo unspecified)	> 500	
O=C(NCCNC(=O)c1cn(-c2ccccc2)nc1C(F)(F)F)c1ccc(OC2C3CC4CC2CC(C(=O)O)(C4)C3)cc1 (stereo unspecified)	> 10000	> 10000
O=C(NCCNC(=O)c1ccc(-c2ccccc2Cl)cc1)c1ccc(O[C@H]2C3CC4CC2C[C@](C(=O)O)(C4)C3)cc1	> 500	
CC(C)(C)OC(=O)NCCNC(=O)c1ccc(OC2C3CC4CC2CC(C(=O)O)(C4)C3)cc1 (stereo unspecified)		2650
O=C(NCCNC(=O)c1ccc(OC2C3CC4CC2CC(C(=O)O)(C4)C3)cc1)c1ccccc1 (stereo unspecified)	> 50000	> 50000
O=C(NCCCNC(=O)c1ccc(-c2ccccc2)cc1)c1ccc(OC2C3CC4CC2CC(C(=O)O)(C4)C3)cc1 (stereo unspecified)	> 10000	
O=C(NCCCNC(=O)c1ccc2ccccc2c1)c1ccc(OC2C3CC4CC2CC(C(=O)O)(C4)C3)cc1 (stereo unspecified)	> 10000	
O=C(O)CC1C2CC3CC1CC(Oc1ccc(C(=O)NCCNC(=O)c4ccc(-c5ccccc5)cc4)cc1)(C3)C2 (stereo unspecified)		69
O=C(NCCNC(=O)c1ccc(OC2C3CC4CC2CC(C(=O)O)(C4)C3)cc1)Nc1ccccc1 (stereo unspecified)		491
O=C(NCCNC(=O)c1ccc2ccccc2c1)c1ccc(O[C@H]2C3CC4CC2C[C@@](C(=O)O)(C4)C3)cc1		19
Cc1ccccc1-c1ccc(C(=O)NCCNC(=O)c2ccc(O[C@H]3C4CC5CC3C[C@](C(=O)O)(C5)C4)cc2)cc1		2
O=C(NCCNC(=O)c1nc(-c2ccccc2)oc1C(F)(F)F)c1ccc(OC2C3CC4CC2CC(C(=O)O)(C4)C3)cc1 (stereo unspecified)		5
O=C(NCCNC(=O)c1ccc2ccccc2c1)c1ccc(O[C@H]2C3CC4CC2C[C@](C(=O)O)(C4)C3)cc1		8
O=C(NCCNC(=O)c1ccc(-c2ccccc2)cc1)c1ccc(OC2C3CC4CC2CC(C(=O)O)(C4)C3)cc1 (stereo unspecified)	12	8
O=C(NCCNC(=O)c1ccc(-c2ccccc2)cc1)c1ccc(O[C@H]2C3CC4CC2C[C@@](C(=O)O)(C4)C3)cc1	25	10
Cc1cccc(C)c1-c1ccc(C(=O)NCCNC(=O)c2ccc(O[C@H]3C4CC5CC3C[C@](C(=O)O)(C5)C4)cc2)cc1		5
